Legend:
[1] = biological target: T1, Low molecular weight protein-tyrosine phosphatase A (Mycobacterium tuberculosis) (UniProt P9WIA1); assay: Inhibition of Mycobacterium tuberculosis PTP-A using p-nitrophenyl phosphate as substrate at 25 uM measured for 10 mins by spectrofluorimetry
T1 sequence (whole entry): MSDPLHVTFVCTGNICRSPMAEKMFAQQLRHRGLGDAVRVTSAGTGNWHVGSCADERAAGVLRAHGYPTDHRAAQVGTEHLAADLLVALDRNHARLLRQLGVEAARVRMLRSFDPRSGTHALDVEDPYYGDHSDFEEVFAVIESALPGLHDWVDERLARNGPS
Summary of the method: (§1)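 Single-point screen at 25 μM final compound, added from 1.0 × 10−3 M DMSO stock, with recombinant Mtb PtpA or PtpB (0.4 μg/μL final) in 20 mM imidazole pH 7.0 with 40 mM pNPP. Reaction started by adding enzyme. p-Nitrophenol release read at 410 nm every min for 10 min at 37 °C. Residual activity was taken from the absorbance difference between 6 and 2 min; two experiments, each in triplicate.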

[2] = biological target: T2, Phosphotyrosine-protein phosphatase PTPB (Mycobacterium tuberculosis) (UniProt P96830); assay: Inhibition of Mycobacterium tuberculosis PTP-B using p-nitrophenyl phosphate as substrate at 25 uM measured for 10 mins by spectrofluorimetry; summary of the method: as §1
T2 sequence (whole entry): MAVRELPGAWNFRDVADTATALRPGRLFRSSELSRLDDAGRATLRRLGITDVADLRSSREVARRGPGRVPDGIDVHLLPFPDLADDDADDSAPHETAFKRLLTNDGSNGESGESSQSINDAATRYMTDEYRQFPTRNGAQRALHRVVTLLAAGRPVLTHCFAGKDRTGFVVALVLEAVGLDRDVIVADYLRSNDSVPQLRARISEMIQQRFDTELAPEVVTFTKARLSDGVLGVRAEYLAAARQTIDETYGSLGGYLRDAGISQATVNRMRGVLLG

[3] = biological target: T3, Low molecular weight protein-tyrosine phosphatase A (Mycobacterium tuberculosis, UniProt P9WIA1); assay: Inhibition of Mycobacterium tuberculosis PTP-A using p-nitrophenyl phosphate as substrate measured for 10 mins by spectrofluorimetry
T3 sequence (P9WIA1 whole entry): T1 sequence (whole entry)
Summary of the method: (§2)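 A410 read each minute over 10 min at 37 °C. Residual activity compared with wells without inhibitor; IC50 by linear regression of % inhibition against concentration. Triplicate, two independent experiments.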

[4] = Solubility of the compound; format: physicochemical
[5] = biological target: T4, Phosphotyrosine-protein phosphatase PTPB (Mycobacterium tuberculosis, UniProt P96830); assay: Inhibition of Mycobacterium tuberculosis PTP-B using p-nitrophenyl phosphate as substrate measured for 10 mins by spectrofluorimetry; summary of the method: as §2
T4 sequence (P96830 whole entry): T2 sequence (whole entry)

[6] = biological target: T5, Tyrosine-protein phosphatase non-receptor type 1 (Homo sapiens, UniProt P18031); assay: Inhibition of human PTP1B expressed in Escherichia coli BL21 DE3 using p-nitrophenyl phosphate as substrate measured for 10 mins by spectrofluorimetry
T5 sequence (P18031 whole entry): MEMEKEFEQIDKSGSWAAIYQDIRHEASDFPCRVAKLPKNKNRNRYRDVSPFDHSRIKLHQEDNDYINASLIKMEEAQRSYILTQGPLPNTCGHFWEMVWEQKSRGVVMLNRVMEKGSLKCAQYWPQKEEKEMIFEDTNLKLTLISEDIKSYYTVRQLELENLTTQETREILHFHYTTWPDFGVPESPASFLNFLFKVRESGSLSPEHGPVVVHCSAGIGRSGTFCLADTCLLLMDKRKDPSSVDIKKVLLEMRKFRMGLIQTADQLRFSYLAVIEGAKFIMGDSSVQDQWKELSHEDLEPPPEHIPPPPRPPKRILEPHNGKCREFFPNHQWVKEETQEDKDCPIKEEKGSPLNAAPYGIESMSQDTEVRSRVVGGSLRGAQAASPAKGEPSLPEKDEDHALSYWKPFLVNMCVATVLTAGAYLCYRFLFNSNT

[7] = Selectivity index, ratio of IC50 for human PTP1B to IC50 for Mycobacterium tuberculosis PTP-A
Summary of the method: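 Selectivity index calculated as IC50 for human PTP1B divided by IC50 for Mtb PtpA. Both IC50 values came from pNPP hydrolysis assays read at 410 nm for 10 min at 37 °C.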

[8] = biological target: T3, Low molecular weight protein-tyrosine phosphatase A; assay: Competitive inhibition of Mycobacterium tuberculosis PTP-A using p-nitrophenyl phosphate as substrate measured for 10 mins by Lineweaver-Burk plot analysis
Summary of the method: (§3)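 Kinetic mode determined with recombinant Mtb enzyme (PtpA or PtpB) using the screening conditions (20 mM imidazole pH 7.0, 37 °C, A410 read each minute for 10 min) but with pNPP varied over 0.5, 1.5, 3, 6, 8, 10, 15 and 25 mM. At least three inhibitor concentrations in the 5–60 μM range were used. Ki and mechanism were taken from Lineweaver–Burk double-reciprocal plots.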

[9] = biological target: T1, Low molecular weight protein-tyrosine phosphatase A (Mycobacterium tuberculosis); assay: Ratio of IC50 to Ki for Mycobacterium tuberculosis protein tyrosine phosphatase-A
[10] = biological target: T4, Phosphotyrosine-protein phosphatase PTPB; assay: Competitive inhibition of Mycobacterium tuberculosis PTP-B using p-nitrophenyl phosphate as substrate measured for 10 mins by Lineweaver-Burk plot analysis; summary of the method: as §3

SMILES: Cc1ccc(/C=C/C(=O)c2ccc3ccccc3c2)o1
- inhibition [1]: 30%
- inhibition [2]: 0%
- IC50 [3]: 1020 µM
- solubility [4]: soluble

SMILES: O=C(/C=C/c1ccc2ccccc2c1)c1ccc(Cl)s1
- inhibition [1]: 31%
- inhibition [2]: 49%
- IC50 [3]: 32 µM
- IC50 [5]: 57 µM
- IC50 [6]: 100 µM
- Ratio IC50 [7]: 3.1
- Ki [8]: 23 µM
- Ratio [9]: 1.4
- solubility [4]: soluble

SMILES: O=C(/C=C/c1cccc2ccccc12)c1ccc2ccccc2c1
- inhibition [1]: 43%
- inhibition [2]: 0%
- IC50 [3]: 93 µM
- solubility [4]: soluble

SMILES: COc1cc(/C=C/C(=O)c2ccc(Br)cc2)ccc1OCc1ccccc1
- inhibition [1]: 63%
- inhibition [2]: 0%
- IC50 [3]: 302 µM
- solubility [4]: soluble

SMILES: COc1ccc(C(=O)/C=C/c2ccc(OCc3ccccc3)c(OC)c2)c(OC)c1
- inhibition [1]: 40%
- inhibition [2]: 0%
- IC50 [3]: 15 µM
- IC50 [5]: > 100 µM
- IC50 [6]: 263 µM
- Ratio IC50 [7]: 18
- Ki [8]: 12 µM
- Ratio [9]: 1.3
- solubility [4]: soluble

SMILES: COc1cccc(OC)c1/C=C/C(=O)c1ccc2ccccc2c1
- inhibition [1]: 40%
- inhibition [2]: 24%
- IC50 [3]: 214 µM
- solubility [4]: soluble

SMILES: O=C(/C=C/c1ccc([N+](=O)[O-])cc1)c1ccc2ccccc2c1
- inhibition [1]: 18%
- inhibition [2]: 39%
- IC50 [5]: 62 µM
- solubility [4]: soluble

SMILES: O=C(/C=C/c1ccc(Cl)cc1Cl)c1ccc2ccccc2c1
- inhibition [1]: 10%
- inhibition [2]: 47%
- IC50 [5]: 417 µM
- solubility [4]: soluble

SMILES: O=C(/C=C/c1ccc2ccccc2c1)c1ccc2ccccc2c1
- inhibition [1]: 39%
- inhibition [2]: 25%
- IC50 [3]: 93 µM
- solubility [4]: soluble

SMILES: COc1cc(OC)c(/C=C/C(=O)c2ccc3ccccc3c2)c(OC)c1
- inhibition [1]: 49%
- inhibition [2]: 0%
- IC50 [3]: 1660 µM
- solubility [4]: soluble

SMILES: O=C(/C=C/c1ccc(Br)cc1)c1ccc2c(c1)OCO2
- inhibition [1]: 37%
- inhibition [2]: 9%
- IC50 [3]: 66 µM
- solubility [4]: soluble

SMILES: Cc1ccc(/C=C/C(=O)c2ccc3c(c2)OCO3)o1
- inhibition [1]: 40%
- inhibition [2]: 8%
- IC50 [3]: 169 µM
- solubility [4]: soluble

SMILES: O=C(/C=C/c1ccc2ccccc2c1)c1ccc(Br)cc1
- inhibition [1]: 11%
- inhibition [2]: 42%
- IC50 [3]: > 50 µM
- IC50 [5]: 25 µM
- IC50 [6]: 29 µM
- Ki [10]: 10 µM
- solubility [4]: soluble

SMILES: O=C(/C=C/c1cccc(C(F)(F)F)c1)c1ccc2c(c1)OCO2
- inhibition [1]: 41%
- inhibition [2]: 0%
- IC50 [3]: 155 µM
- solubility [4]: soluble

SMILES: O=C(/C=C/c1ccc(C(F)(F)F)cc1)c1ccc2ccccc2c1
- inhibition [1]: 43%
- inhibition [2]: 37%
- IC50 [3]: 331 µM
- IC50 [5]: 339 µM
- solubility [4]: soluble

SMILES: COc1ccc(/C=C/C(=O)c2ccc3ccccc3c2)cc1
- inhibition [1]: 35%
- inhibition [2]: 0%
- IC50 [3]: 93 µM
- solubility [4]: soluble

SMILES: O=C(/C=C/c1ccc(-c2cc(C(F)(F)F)ccc2Cl)o1)c1ccc2c(c1)OCO2
- inhibition [1]: 36%
- inhibition [2]: 16%
- IC50 [3]: 174 µM
- solubility [4]: soluble

SMILES: O=C(/C=C/c1ccc(Cl)cc1)c1ccc2c(c1)OCO2
- inhibition [1]: 38%
- inhibition [2]: 0%
- IC50 [3]: 117 µM
- solubility [4]: soluble

SMILES: O=C(/C=C/c1ccc2c(c1)OCO2)c1ccc([N+](=O)[O-])cc1
- inhibition [1]: 33%
- inhibition [2]: 34%
- IC50 [3]: 62 µM
- IC50 [5]: 51 µM
- IC50 [6]: 23 µM
- Ki [10]: 13 µM
- solubility [4]: soluble

SMILES: COc1ccc2nc(Cl)c(/C=C/C(=O)c3ccc4c(c3)OCO4)cc2c1
- inhibition [1]: 29%
- inhibition [2]: 0%
- IC50 [3]: 93 µM
- solubility [4]: soluble

SMILES: O=C(/C=C/c1ccc([N+](=O)[O-])cc1)c1ccc2c(c1)OCO2
- inhibition [1]: 35%
- inhibition [2]: 10%
- IC50 [3]: 74 µM
- solubility [4]: soluble

SMILES: O=C(O)c1ccc(/C=C/C(=O)c2ccc3ccccc3c2)cc1
- inhibition [1]: 9%
- inhibition [2]: 70%
- IC50 [3]: > 100 µM
- IC50 [5]: 12 µM
- IC50 [6]: 3090 µM
- Ki [10]: 8 µM
- solubility [4]: soluble

SMILES: Cc1ccc(C(=O)/C=C/c2ccc3ccccc3c2)cc1
- inhibition [1]: 10%
- inhibition [2]: 34%
- IC50 [5]: 135 µM
- solubility [4]: soluble

SMILES: O=C(/C=C/c1ccc(Cl)cc1Cl)c1ccc2c(c1)OCO2
- inhibition [1]: 27%
- inhibition [2]: 0%
- IC50 [3]: 407 µM
- solubility [4]: soluble

SMILES: COc1ccc(C(=O)/C=C/c2ccc3c(c2)OCO3)c(OC)c1
- inhibition [1]: 42%
- inhibition [2]: 0%
- IC50 [3]: 101 µM
- solubility [4]: soluble

SMILES: O=C(/C=C/c1ccc2ccccc2c1)c1ccc(-n2ccnc2)cc1
- inhibition [1]: 40%
- inhibition [2]: 0%
- IC50 [3]: 100 µM
- solubility [4]: soluble

SMILES: COc1cc(/C=C/C(=O)c2ccc(-n3ccnc3)cc2)ccc1OCc1ccccc1
- inhibition [1]: 38%
- inhibition [2]: 0%
- IC50 [3]: 102 µM
- solubility [4]: soluble

SMILES: O=C(/C=C/c1ccccc1[N+](=O)[O-])c1ccc2ccccc2c1
- inhibition [1]: 10%
- inhibition [2]: 32%
- IC50 [5]: 54 µM
- solubility [4]: soluble

SMILES: O=C(/C=C/c1ccccc1[N+](=O)[O-])c1ccc2c(c1)OCO2
- inhibition [1]: 0%
- inhibition [2]: 43%
- IC50 [5]: 81 µM
- solubility [4]: soluble

SMILES: COc1ccc(/C=C/C(=O)c2ccc3c(c2)OCO3)c(OC)c1OC
- inhibition [1]: 26%
- inhibition [2]: 9%
- IC50 [3]: 83 µM
- solubility [4]: soluble

SMILES: O=C(/C=C/c1ccc(-c2ccccc2[N+](=O)[O-])o1)c1ccc2ccccc2c1
- inhibition [1]: 9%
- inhibition [2]: 7%
- solubility [4]: soluble

SMILES: O=C(/C=C/c1cccc(Br)c1)c1ccc2c(c1)OCO2
- inhibition [1]: 5%
- inhibition [2]: 0%
- solubility [4]: soluble

SMILES: COc1cc(OC)c(OC)cc1/C=C/C(=O)c1ccc2c(c1)OCO2
- inhibition [1]: 19%
- inhibition [2]: 19%
- solubility [4]: soluble

SMILES: O=C(/C=C/c1ccc(Cl)c(Cl)c1)c1ccc2c(c1)OCO2
- inhibition [1]: 35%
- inhibition [2]: 0%
- IC50 [3]: 151 µM
- solubility [4]: soluble

SMILES: COc1ccc(OC)c(/C=C/C(=O)c2ccc3c(c2)OCO3)c1
- inhibition [1]: 10%
- inhibition [2]: 0%
- solubility [4]: soluble

SMILES: O=C(/C=C/c1ccc2ccccc2c1)c1ccc[nH]1
- inhibition [1]: 16%
- inhibition [2]: 37%
- IC50 [5]: 81 µM
- solubility [4]: soluble

SMILES: O=C(/C=C/c1ccc2c(c1)OCO2)c1cccc([N+](=O)[O-])c1
- inhibition [1]: 26%
- inhibition [2]: 6%
- IC50 [3]: 45 µM
- IC50 [5]: > 100 µM
- IC50 [6]: 107 µM
- Ratio IC50 [7]: 2.4
- Ki [8]: 29 µM
- Ratio [9]: 1.5
- solubility [4]: soluble

SMILES: O=C(/C=C/c1ccc(Cl)c(C(F)(F)F)c1)c1ccc2c(c1)OCO2
- inhibition [1]: 0%
- inhibition [2]: 0%
- solubility [4]: soluble

From ChEMBL document CHEMBL1944567, “Synthesis, biological evaluation, and molecular modeling of chalcone derivatives as potent inhibitors of Mycobacterium tuberculosis protein tyrosine phosphatases (PtpA and PtpB)” (J Med Chem, 2012)
